High-throughput results (PubChem)
m5-HT2A agonist: mouse HTR2A agonism via beta-arrestin recruitment | P35363 | CHO-K1 mHTR2A beta-arrestin complementation, luminescence; percent of 30 µM serotonin response | activation, % at 7.6 µM | 360,000 compounds, 0.66% hits | AID 624169;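 active = activation above a run cutoff, the mean activation of all tested compounds plus 3 SD, cut at about 14% in these data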;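 note: 0% = plate median of compound wells and 100% = 30 µM serotonin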
Target sequence (P35363 whole entry, looked up): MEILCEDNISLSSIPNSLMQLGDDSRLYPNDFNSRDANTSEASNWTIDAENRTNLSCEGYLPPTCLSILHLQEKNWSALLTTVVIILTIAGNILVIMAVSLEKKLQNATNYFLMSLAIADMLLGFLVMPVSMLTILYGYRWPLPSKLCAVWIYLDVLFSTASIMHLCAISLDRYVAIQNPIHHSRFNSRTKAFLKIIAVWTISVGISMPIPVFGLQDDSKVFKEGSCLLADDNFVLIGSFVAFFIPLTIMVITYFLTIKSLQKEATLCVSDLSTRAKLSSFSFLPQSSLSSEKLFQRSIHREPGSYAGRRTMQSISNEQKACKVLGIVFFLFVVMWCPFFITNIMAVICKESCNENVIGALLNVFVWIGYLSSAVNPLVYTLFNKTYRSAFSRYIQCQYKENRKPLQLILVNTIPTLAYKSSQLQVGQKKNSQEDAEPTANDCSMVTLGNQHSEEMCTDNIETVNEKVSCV
M1 ag: activates human CHRM1 receptor | P11229 | CHO-K1 hM1, Fluo-8 calcium fluorescence, agonist mode; 0% DMSO, 100% acetylcholine EC100 | activation, % at 3 µM | 360,000 compounds, 0.33% hits;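 active = activation above the run's mean compound activation plus 3 SD, cut at about 16% in these data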;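 note: peak over basal fluorescence ratio within a 140 s kinetic read after compound addition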
TAAR1 antag: human TAAR1 antagonism. Q96RJ0. CHO RD-HGA16 TAAR1, Fluo-8 calcium fluorescence, antagonist. inhibition, % at 3 µM. 360,000 compounds, 1.5% hits;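 active = inhibition above a per-plate cutoff, the mean inhibition of test compounds on that plate plus 3 SD, cut at about 49% in these data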;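 note: 0% = DMSO plus EC80 beta-PEA response and 100% = DMSO alone without agonist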
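System: RD-HGA16 CHO cells with stable hTAAR1 and Gα16 | Probe or stimulus: EC80 β-phenethylamine stimulus | Dosing: 3 µM, single point | Times: Dye loading 75 min at 37 °C, then 30 min room temperature | Measured by: Fluo-8 calcium-sensitive fluorescence | Read-out basis: % inhibition of agonist calcium response | Replicates: n of 1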
TAAR1 agonist: human TAAR1 agonism | CHO RD-HGA16 TAAR1, Fluo-8 calcium fluorescence; vehicle wells 0%, saturating PEA agonist 100% | activation, % at 3 µM | 360,000 compounds, 0.99% hits;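 active = activation above the mean activation of all test compounds in the run plus 3 SD, cut at about 38% in these data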
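Benchmarks: low control DMSO, high control PEA (EC100); System: CHO RD-HGA16 cells carrying human TAAR1 plus Gα16; Detection: Fluo-8 fluorescence, 5 s baseline then 140 s kinetic read; Schedule: 17-24 h plating, Fluo-8 75 min 37 °C, 30 min RT; Read-out basis: % activation from peak over basal fluorescence ratio, DMSO-to-PEA scaled.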
M1 antag: human CHRM1 antagonism. P11229. CHO-K1 hM1, Fluo-8 calcium fluorescence, ACh EC80 antagonist. inhibition, % at 3 µM. 360,000 compounds, 1.3% hits. AID 588852;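 active = percent inhibition above its own plate's cutoff, namely the mean of that plate's compound wells plus 3 SD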;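 note: peak over basal fluorescence ratio during 140 s after agonist addition; 0% = ACh EC80 plus DMSO and 100% = DMSO alone without agonist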
M1 PAM: potentiates human M1 receptor response to acetylcholine | CHO-K1 hM1, Fluo-8 calcium fluorescence, ACh EC20; 0% = ACh EC20, 100% = maximal ACh | 360,000 compounds, 0.088% hits | P11229 | activation, % at 3 µM; in the data active = activation above about 19%, passing the limit was not always enough
Numbers without * were called inactive; . = no result shown. Hits are enriched below; roughly 3.9% of the tested compounds scored in any of these assays.

SMILES	m5-HT2A agonist	M1 ag	TAAR1 antag	TAAR1 agonist	M1 antag	M1 PAM
Cc1cc(OC(C)C(=O)N2CCN(c3ccc(F)cc3)CC2)c2c(C)cc(=O)oc2c1 (stereo not drawn)	-1	2	-6	1	-9	17
CC1CCCN(S(=O)(=O)c2ccc(NC(=O)CN3C(=O)NC(C)(c4ccccc4)C3=O)cc2)C1 (stereo not drawn)	6	-3	-18	5	-12	10
CNCCCC1Sc2ccccc2Oc2ccccc21 (stereo not drawn)	2	-6	5	10	33*	-22
COc1ccc(NC(=O)CN(C)CC(=O)Nc2ccc(C)c(S(=O)(=O)N3CCCCC3)c2)cc1	-2	-3	-2	8	-2	4
COc1cc(/C=C2/SC(=S)N(Cc3ccccc3)C2=O)ccc1O	-1	13	12	44*	4	1
COc1cccc(C2(C)NC(=O)N(CC(=O)Nc3ccc(N4CCOCC4)cc3)C2=O)c1 (stereo not drawn)	-2	-2	-8	1	-4	2
Cc1cc(C)cc(NC(=S)NCCSc2ccc(Cl)cc2)c1	-6	-9	57*	15	18	-25
O=C(c1ccccc1)N1CCN(S(=O)(=O)c2ccccc2)CC1	-7	-3	-1	0	102*	3
Cc1csc(NC(=O)c2cccc(S(=O)(=O)N3CCCCC3)c2)n1	-6	-1	11	13	5	6
Cc1ccc(CSc2nnc(-c3ccc4c(c3)OCO4)o2)cc1	1	-4	7	7	-2	-5
NS(=O)(=O)c1ccc(CCNC(=O)COC(=O)/C=C/c2ccccc2Cl)cc1	-3	6	-2	42*	-3	3
COc1ccc(C2=CC(=O)CC(C)(C)C2=O)cc1	.	.	-8	1	.	.
Clc1ccc2c(c1)C(N1CCNCC1)Cc1ccccc1S2 (stereo not drawn)	-6	-4	.	.	87*	-25
CCOC(=O)c1ccc(-c2cc(C)no2)[nH]1	5	-3	-5	0	11	-9
CCOC(=O)c1c(-c2ccccc2Cl)csc1NC(=O)c1cc(S(=O)(=O)N2CCOCC2)ccc1C	-2	-10	-10	1	-2	5
O=C(NCCCN1CCOCC1)c1ccc2c(c1)N(Cc1ccccc1)C(=O)c1ccccc1S2=O (stereo not drawn)	-5	-6	-19	1	-18	13
O=[N+]([O-])c1ccc(-c2nc(Nc3cccc(O)c3)c3ccccc3n2)cc1	-3	-3	55*	6	-4	2
Cc1c(CN2CCCCC2)c(O)n(CCCO)c(=O)c1C#N	0	7	-18	13	36*	-6
CCN(CC(=O)Nc1ccc(OC)cc1)C(=O)c1cc(-c2cccs2)nn1-c1ccccc1	-5	-4	62*	10	23	-12
COc1cccc(C(=O)N2[C@H](COCc3ccccc3)C=CS2(=O)=O)c1	-3	-2	-7	4	-23	2
CCCCCC1CCC(C(=O)NCCN2CCOCC2)CC1 (stereo not drawn)	-1	-9	-11	2	0	-6
Cc1cc(C)cc(N=Cc2[nH]c3ccc(Br)c(Cl)c3c2O)c1	4	-2	11	24	2	3
Cc1nc2cc(NC(=O)c3ccc(S(=O)(=O)N(C)c4ccccc4)cc3)ccc2o1	-3	-3	51*	13	7	-3
CC(C)C[C@@H]1COc2cc(NC3CC3)ccc2S(=O)(=O)N1	.	.	-5	-1	.	.
COc1cc(NC(=O)c2cccs2)c(OC)cc1NC(=O)CCC(=O)Nc1ccc2ncccc2c1	-4	-9	53*	15	14	-18
CCOC(=O)C1CCCN(CCc2ccccc2)C1 (stereo not drawn)	-1	18*	5	2	49*	-12
